Measured values of several laboratories.
Protocols differ between the studies behind these lines.
Effect on: cell growth or viability

COc1cc(OC)c2c(=O)cc(-c3ccc(Br)cc3)oc2c1-c1c(OC)cc(OC)c2c(=O)cc(-c3ccc(Br)cc3)oc12
IC50 (HS27; MTT; 24 h): > 200 µM

COc1cc2c(cc1O)CCN(Cc1cc(OC)c(OC)c(OC)c1)C2
GI50 (MDA-MB-231; WST-1; 96 h): 0.62 µM

COc1cc(OC)c2c(=O)cc(-c3ccc(N(C)C)cc3)oc2c1
IC50 (HS27; MTT; 24 h): > 200 µM

COc1cc2c(cc1O)CCN(Cc1cc(OC)c(OC)cc1OC)C2
GI50 (MDA-MB-231; WST-1; 96 h): 4.1 µM

COc1cc(OC)c2c(=O)cc(-c3ccc(C(F)(F)F)cc3)oc2c1
IC50 (HS27; MTT; 24 h): > 200 µM

CNC(=O)c1ccc(N2C(=S)N(c3ccc(C#N)c(C(F)(F)F)c3)C(=O)C2(C)C)cc1F
GI50 (CWR22Rv1; MTT): 15.1 µM

COc1cccc(-c2nc3ccccc3[nH]2)c1
IC50 (MDA-MB-231; MTT; 48 h): 25.5 µM

COc1cc(OC)c(OC)cc1CN1CCc2cc(OS(N)(=O)=O)c(OC)cc2C1
GI50 (MDA-MB-231; WST-1; 96 h): 0.491 µM

N#CC(C(=O)Nc1cccc(C(F)(F)F)c1)=C1Sc2nc3ccc(S(=O)(=O)N4CCCC4)cc3nc2S1
viability (MDA-MB-231; MTT; 50 µM; 24 h): 18.4%

COc1cc(C)cc2oc(-c3ccccc3Br)cc(=O)c12
IC50 (HS27; MTT; 24 h): 130 µM

Oc1ccc(Nc2nc(-c3ccc(Cl)cc3)cs2)cc1
IC50 (FF2441; MTS; 72 h): > 100 µM

Cc1ccc2nc(-c3ccc(N(C)C)cc3)[nH]c2c1
IC50 (MDA-MB-231; MTT; 48 h): 31.5 µM

COc1cc2c(cc1OS(N)(=O)=O)CCN(C(=O)c1cc(OC)c(OC)c(OC)c1)C2
GI50 (MDA-MB-231; WST-1; 96 h): 1.72 µM

Fc1ccc(-c2nc3ccccc3[nH]2)cc1
IC50 (MDA-MB-231; MTT; 48 h): > 100 µM

COc1cccc2c1C(=O)c1c(O)c3c(c(O)c1C2=O)C[C@@](O)(C(=O)CO)C[C@@H]3O[C@H]1C[C@H](N)[C@H](O)[C@H](C)O1
viability (MDA-MB-231; MTT; 25 µM; 24 h): 16.2%

Cc1ccc2nc(-c3ccc([N+](=O)[O-])cc3)n(Cc3ccccc3Cl)c2c1
IC50 (MDA-MB-231; MTT): 28.5 µM

COc1cc2c(cc1OS(N)(=O)=O)CCN(Cc1cccc(OC(C)C)c1)C2
GI50 (MDA-MB-231; WST-1; 96 h): 4.65 µM

Cc1ccc2nc(-c3cccnc3)[nH]c2c1
IC50 (MDA-MB-231; MTT; 48 h): 89 µM

COc1cc2c(cc1OS(N)(=O)=O)CCN(Cc1cccc(NS(C)(=O)=O)c1)C2
GI50 (MDA-MB-231; WST-1; 96 h): > 100 µM

COc1cc(OC)c2c(=O)cc(-c3ccccc3)oc2c1-c1c(OC)cc(OC)c2c(=O)cc(-c3ccccc3)oc12
IC50 (HS27; MTT; 24 h): > 200 µM

CCOC(=O)C(C(C)=O)=C1Sc2nc3ccc(S(=O)(=O)N4CCCC4)cc3nc2S1
viability (MDA-MB-231; MTT; 3.125 µM; 24 h): 49.2%

COc1cc(C)c(-c2c(C)cc(OC)c3c(=O)cc(-c4ccc(N(C)C)cc4)oc23)c2oc(-c3ccc(N(C)C)cc3)cc(=O)c12
IC50 (HS27; MTT; 24 h): 180 µM

Cc1cc2c(cc1N1C(=O)c3cccc4c(CCCO)ccc(c34)C1=O)n(C)c(=O)n2C (racemic)
GI50 (NCI-H526; resazurin): 6.86 µM

Fc1cccc(Cl)c1-c1nc2ccccc2[nH]1
IC50 (MDA-MB-231; MTT; 48 h): 69 µM

COc1cc2c(cc1O)CCN(C(=O)c1cc(OC)c(OC)c(OC)c1)C2
GI50 (MDA-MB-231; WST-1; 96 h): 0.733 µM

Cc1ccc2nc(-c3ccc(Cl)cc3Cl)[nH]c2c1
IC50 (MDA-MB-231; MTT; 48 h): 27.5 µM

COc1cc(OC)c2c(=O)cc(-c3ccccc3)oc2c1
IC50 (HS27; MTT; 24 h): > 200 µM

CC#CC(=O)N1CC[C@@H](n2cc(-c3ccc(Oc4c(F)cccc4F)cc3)c3c(N)n[nH]c(=O)c32)C1
GI50 (OCI-Ly3; ATP luminescence; 72 h): 9.56 µM

Cc1ccc2nc(-c3ccc(Cl)c(Cl)c3)n(Cc3ccccc3)c2c1
IC50 (MDA-MB-231; MTT): 83.2 µM

O=C1CCCCC1=C1Sc2nc3ccc(S(=O)(=O)N4CCCC4)cc3nc2S1
viability (MDA-MB-231; MTT; 50 µM; 24 h): 14.9%
